The values below come from ChEMBL document CHEMBL1121479, “Simple beta-lactam compounds derived from 6-aminopenicillanic acid” (1980).

Molecules are shown by their SMILES. Converted amounts (≈) assume the structure as drawn.

Assay [1] concerns Salmonella typhimurium. The assay can be described thus: Evaluated for the minimum inhibitory concentration (MIC) which inhibits the growth of. The format is functional, salmonella typhimurium a. The note with it: Salmonella enterica. In a few lines: (§1)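 Agar dilution on trypticase soy agar plates holding sample or standard at 0 to 200 μg/mL agar. Solutions were made and diluted in Me₂SO or water. Each plate was inoculated twice with every organism using a Steers replicator and incubated 18 h at 37 °C. MIC was taken as the lowest level that inhibited growth.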

For assay [2], the system named is Pseudomonas aeruginosa. The assay can be described thus: Evaluated for the minimum inhibitory concentration (MIC) which inhibits the growth of Pseudomonas aeruginosa ATCC 9721. The assay is classed as functional. In a few lines: as §1
For assay [3], the system named is Bacillus subtilis. The assay can be described thus: Evaluated for the minimum inhibitory concentration (MIC) which inhibits the growth of Bacillus subtilis ATCC 6051. The format is functional. In a few lines: as §1
Assay [4] has as its system Staphylococcus epidermidis. The assay can be described thus: Evaluated for the minimum inhibitory concentration (MIC) which inhibits the growth of Staphylococcus epidermidis ATCC 14990. The assay is classed as functional. In a few lines:
as §1

Assay [5] concerns Streptococcus pyogenes. Description: Evaluated for the minimum inhibitory concentration (MIC) which inhibits the growth of Streptococcus pyogenes ATCC 10389. The format is functional. In a few lines:
as §1

For assay [6], the system named is Shigella sonnei. Description: Evaluated for the minimum inhibitory concentration (MIC) which inhibits the growth of Shigella sonnei ATCC 11060. The format is functional. In a few lines:
as §1

Assay [7] concerns Proteus mirabilis. The assay can be described thus: Evaluated for the minimum inhibitory concentration (MIC) which inhibits the growth of Proteus mirabilis MIT B-52. The format is functional. In a few lines: as §1
The subject of assay [8] is Proteus vulgaris. Description: Evaluated for the minimum inhibitory concentration (MIC) which inhibits the growth of Proteus vulgaris ATCC 6380. The assay is classed as functional. In a few lines: as §1
The subject of assay [9] is Enterobacter cloacae. Description: Evaluated for the minimum inhibitory concentration (MIC) which inhibits the growth of Enterobacter cloacae ATCC 13047. The assay is classed as functional. In a few lines:
as §1

Assay [10] relates to Klebsiella pneumoniae. The assay can be described thus: Evaluated for the minimum inhibitory concentration (MIC) which inhibits the growth of Klebsiella pneumoniae ATCC 27736. The assay is classed as functional. In a few lines: as §1
The subject of assay [11] is Micrococcus luteus. The assay can be described thus: Evaluated for the minimum inhibitory concentration (MIC) which inhibits the growth of Sarcina lutea ATCC 9341. The format is functional. In a few lines: as §1
The subject of assay [12] is Staphylococcus aureus. Description: Evaluated for the minimum inhibitory concentration (MIC) which inhibits the growth of Staphylococcus aureus ATCC 25923. The format is functional. In a few lines: as §1
For assay [13], the system named is Escherichia coli. The assay can be described thus: Evaluated for the minimum inhibitory concentration (MIC) which inhibits the growth of Escherichia coli ATCC 25922. The assay is classed as functional. In a few lines:
as §1

For assay [14], the system named is Serratia marcescens. The assay can be described thus: Evaluated for the minimum inhibitory concentration (MIC) which inhibits the growth of Serratia marcescens MIT B-43. The format is functional. In a few lines:
as §1

Assay [15] concerns Pseudomonas aeruginosa. Description: Evaluated for the minimum inhibitory concentration (MIC) which inhibits the growth of Pseudomonas aeruginosa ATCC 9721 (gram-negative). The format is functional. In a few lines:
as §1

For assay [16], the system named is Proteus mirabilis. Description: Evaluated for the minimum inhibitory concentration (MIC) which inhibits the growth of Proteus mirabilis MIT B-52 (gram-negative). The format is functional. In a few lines: as §1
Assay [17] deals with Shigella sonnei. Description: Evaluated for the minimum inhibitory concentration (MIC) which inhibits the growth of Shigella sonnei ATCC 11060 (gram-negative). The format is functional. In a few lines:
as §1

Assay [18] relates to Bacillus subtilis. Description: Evaluated for the minimum inhibitory concentration (MIC) which inhibits the growth of Bacillus subtilis ATCC 6051 (gram-positive). The assay is classed as functional. In a few lines:
as §1

The subject of assay [19] is Proteus vulgaris. The assay can be described thus: Evaluated for the minimum inhibitory concentration (MIC) which inhibits the growth of Proteus vulgaris ATCC 6380 (gram-negative). The format is functional. In a few lines: as §1
Assay [20] relates to Salmonella typhimurium. The assay can be described thus: Evaluated for the minimum inhibitory concentration (MIC) which inhibits the growth of Salmonella Typhimurium ATCC 13311 (gram-negative). The assay is classed as functional, Salmonella enterica subsp. enterica serovar Typhimurium. The note with it: Salmonella enterica. In a few lines:
as §1

Assay [21] relates to Klebsiella pneumoniae. Description: Evaluated for the minimum inhibitory concentration (MIC) which inhibits the growth of Klebsiella pneumoniae ATCC 27736 (gram-negative). The format is functional. In a few lines:
as §1

In assay [22] the test system is Micrococcus luteus. The assay can be described thus: Evaluated for the minimum inhibitory concentration (MIC) which inhibits the growth of Sarcina lutea ATCC 9341 (gram-positive). The format is functional. In a few lines:
as §1

For assay [23], the system named is Enterobacter cloacae. Description: Evaluated for the minimum inhibitory concentration (MIC) which inhibits the growth of Enterobacter cloacae ATCC 13047 (gram-negative). The format is functional. In a few lines:
as §1

In assay [24] the test system is Staphylococcus epidermidis. Description: Evaluated for the minimum inhibitory concentration (MIC) which inhibits the growth of Staphylococcus epidermidis ATCC 14990 (gram-positive). The assay is classed as functional. In a few lines: as §1
Assay [25] has as its system Escherichia coli. Description: Evaluated for the minimum inhibitory concentration (MIC) which inhibits the growth of Escherichia coli ATCC 25922 (gram-negative). The assay is classed as functional. In a few lines:
as §1

Assay [26] has as its system Streptococcus pyogenes. The assay can be described thus: Evaluated for the minimum inhibitory concentration (MIC) which inhibits the growth of Streptococcus pyogenes ATCC 10389 (gram-positive). The format is functional. In a few lines: as §1
In assay [27] the test system is Serratia marcescens. Description: Evaluated for the minimum inhibitory concentration (MIC) which inhibits the growth of Serratia marcescens MIT B-43 (gram-negative). The assay is classed as functional. In a few lines: as §1
Assay [28] concerns Staphylococcus aureus. The assay can be described thus: Evaluated for the minimum inhibitory concentration (MIC) which inhibits the growth of Staphylococcus aureus ATCC 25923 (gram-positive). The format is functional. In a few lines: as §1

In the case of `CC(C)(CO)SC1CC(=O)N1` (stereo not drawn), the MIC (as a rule, the least concentration at which growth counts as inhibited) in the assay on Salmonella typhimurium [1] was > 100 µg/mL; in the assay with Pseudomonas aeruginosa [2], > 100 µg/mL; in the assay on Bacillus subtilis [3], 100 µg/mL (≈ 571 µM); in assay [4], > 100 µg/mL; in the assay with Streptococcus pyogenes [5], > 100 µg/mL; with Shigella sonnei [6], > 100 µg/mL. For the same compound, the MIC in the assay on Proteus mirabilis [7], against Proteus vulgaris [8], against Enterobacter cloacae [9], in the assay on Klebsiella pneumoniae [10], against Micrococcus luteus [11] and with Staphylococcus aureus [12] was > 100 µg/mL in each case. Moreover, the MIC against Escherichia coli [13] and in the assay on Serratia marcescens [14] was > 100 µg/mL in each case.

With `CC1(C)SC2CC(=O)N2C1O` (stereo not drawn), the MIC was > 100 µg/mL with Pseudomonas aeruginosa [15]; > 100 µg/mL against Proteus mirabilis [16]; > 100 µg/mL in the assay on Shigella sonnei [17]; 25 µg/mL (≈ 144 µM) with Bacillus subtilis [18]; > 100 µg/mL in the assay with Proteus vulgaris [19]; > 100 µg/mL in the assay on Salmonella typhimurium [20]. The MIC (in the assay on Klebsiella pneumoniae [21]; with Micrococcus luteus [22]; in the assay with Enterobacter cloacae [23]; in assay [24]; in the assay with Escherichia coli [25]; in the assay with Streptococcus pyogenes [26]) was > 100 µg/mL throughout. In addition, the MIC against Serratia marcescens [27] and with Staphylococcus aureus [28] was > 100 µg/mL throughout.
